Measured values gathered from unrelated publications.
Each line is one published result; the experiments were not run side by side.
SLC6A3: Sodium-dependent dopamine transporter (SLC6A3, Homo sapiens, UniProt Q01959)
CHEK1: Serine/threonine-protein kinase Chk1 (CHEK1, Homo sapiens, UniProt O14757)
PTPN22: Tyrosine-protein phosphatase non-receptor type 22 (PTPN22, Homo sapiens, UniProt Q9Y2R2)
PRMT1: Protein arginine N-methyltransferase 1 (PRMT1, Homo sapiens, UniProt Q99873)
PDE10A: cAMP and cAMP-inhibited cGMP 3',5'-cyclic phosphodiesterase 10A (PDE10A, Homo sapiens, UniProt Q9Y233)
TLR8: Toll-like receptor 8 (TLR8, Homo sapiens, UniProt Q9NR97)

`CN(CCOc1ccc(CC2SC(=O)NC2=O)cc1)c1ccccn1` (stereo not drawn) gave an IC50 of 1700 nM (Pantothenate kinase 3 (PANK3, Homo sapiens, UniProt Q9H999); enzyme activity; inhibitor; ATP luminescence).
For `c1ccc(CCC2CCN(CCCCn3nnnc3C(c3ccccc3)c3ccccc3)CC2)cc1`, the IC50 was 383 nM (SLC6A3; transporter uptake; inhibitor).
With `OCc1ccc(-c2ccc(-c3[nH]nc4c3Cc3cc(O)ccc3-4)cc2)cc1` the IC50 was over 10000 nM (CHEK1; enzyme activity; inhibitor).
The IC50 of `O=C(O)C(=O)CC(=O)c1cccc(N(Cc2ccccc2)Cc2ccccc2)c1` is reported as 73000 nM (PTPN22; enzyme activity; inhibitor; absorbance; pH 7).
`CN1C(=O)c2c(nn(Cc3ccc(-c4cccc(F)n4)cc3)c2Nc2ccccc2)N2C1=N[C@@H]1CCC[C@@H]12` gave an IC50 of 0.053 nM (Dual specificity calcium/calmodulin-dependent 3',5'-cyclic nucleotide phosphodiesterase 1C (PDE1C, Homo sapiens, UniProt Q14123); enzyme activity; inhibitor; radiometric).
`C/C(=N\O)c1ccc(-c2ccc(O)c(C)c2)c(Cl)c1O` has an IC50 of 11100 nM (Solute carrier family 2, facilitated glucose transporter member 1 (SLC2A1, Homo sapiens, UniProt P11166); transporter uptake; inhibitor; radiometric).
The IC50 of `Clc1ccc(C(c2ccc(Cl)cc2)c2nnnn2CCCCN2CCC(Cc3ccccc3)CC2)cc1` is reported as 172 nM (SLC6A3; transporter uptake; inhibitor).
`N=C(NCCCSC[C@H]1O[C@@H](n2cnc3c(NCCCc4ccccc4)ncnc32)[C@H](O)[C@@H]1O)Nc1ccccc1` has an IC50 of 355 nM (PRMT1; enzyme activity; inhibitor; fluorescence).
With `COc1cc(-c2ccc3c(c2)Nc2ccc(OCCN4CCOCC4)cc2NC3=O)ccc1[N+](=O)[O-]` the IC50 was 24.5 nM (CHEK1; enzyme activity; inhibitor).
For `CC/C=C\C/C=C\C/C=C\C/C=C\C/C=C\CCCC(=O)O`, the IC50 was 20000 nM (DNA topoisomerase 1 (TOP1, Homo sapiens, UniProt P11387); enzyme activity; inhibitor).
The IC50 of `CCCC[C@H](NC(=O)[C@H](C)c1c(C)[nH]c2ccc(O)cc12)c1ncc(-c2cc3ccccc3nc2OC)[nH]1` is reported as over 45000 nM (Histone deacetylase 5 (HDAC5, Homo sapiens, UniProt Q9UQL6); enzyme activity; inhibitor).
For `N=C(NCCCSC[C@H]1O[C@@H](n2cnc3c(NCCCc4ccccc4)ncnc32)[C@H](O)[C@@H]1O)NC1CCC1`, the IC50 was 249 nM (PRMT1; enzyme activity; inhibitor; fluorescence).
With `COc1cc(C[C@H]2C(=O)OC[C@@H]2Cc2ccc(OC)c(OC)c2)ccc1O` the IC50 was over 5000 nM (PDE10A; enzyme activity; inhibitor).
With `CC(C)(C)OC(=O)NCCCCOc1ccc(Cl)cc1NC(=O)Nc1cnc(C#N)cn1` the IC50 was 8370 nM (CHEK1; enzyme activity; inhibitor).
For `COc1cc(O)c(C(CC(=O)N2CCCC2)c2ccc3c(c2)OCO3)c(OC)c1` (stereo not drawn), the IC50 was over 50000 nM (Nuclear receptor ROR-gamma (Mus musculus, UniProt P51450); reporter gene).
For `O=C(O)C1=CCCN(CCON=C(c2ccccc2)c2ccccc2)C1`, the IC50 was 210 nM (Sodium- and chloride-dependent GABA transporter 1 (Slc6a1, Rattus norvegicus, UniProt P23978); ligand displacement; radioligand).
With `COc1cc(-c2ccc3c(c2)N(C)c2ccccc2NC3=O)ccc1[N+](=O)[O-]` the IC50 was 1640 nM (CHEK1; enzyme activity; inhibitor).
For `Cc1cc(-c2ccnc3cc(Cl)ccc23)ccc1O`, the IC50 was 1 nM (TLR8; reporter gene; antagonist).
With `COc1cc(-c2ccc3c(c2)Nc2ccc(CC(=O)N4CCCC(O)C4)cc2NC3=O)ccc1Cl` (stereo not drawn) the IC50 was 14.8 nM (CHEK1; enzyme activity; inhibitor).
The IC50 of `Clc1ccc(CC2CCN(CCCCn3nnnc3C(c3ccccc3)c3ccccc3)CC2)cc1Cl` is reported as 488 nM (SLC6A3; transporter uptake; inhibitor).
For `COc1cc2c(cc1OCc1ccncc1)Nc1cc(-c3ccc([N+](=O)[O-])c(OC)c3)ccc1C(=O)N2`, the IC50 was 5.17 nM (CHEK1; enzyme activity; inhibitor).
`Clc1ccc(C(c2ccccc2)c2nnnn2CCCCN2CCN(CCCc3ccccc3)CC2)cc1` (stereo not drawn) gave an IC50 of 415 nM (SLC6A3; transporter uptake; inhibitor).
`COC(=O)Cc1ccc2c(c1)NC(=O)c1ccc(-c3cc(OC)ncc3C)cc1N2` gave an IC50 of 7.79 nM (CHEK1; enzyme activity; inhibitor).
`CO[C@H]1O[C@H](COS(=O)(=O)O)[C@@H](O[C@@H]2O[C@@H](C(=O)O)[C@@H](O[C@H]3O[C@H](COS(=O)(=O)O)[C@@H](O[C@@H]4O[C@H](C(=O)O)[C@@H](O[C@H]5O[C@H](COS(=O)(=O)O)[C@@H](O)[C@H](O)[C@H]5NS(=O)(=O)O)[C@H](O)[C@H]4O)[C@H](OS(=O)(=O)O)[C@H]3NS(=O)(=O)O)[C@H](O)[C@H]2OS(=O)(=O)O)[C@H](O)[C@H]1NS(=O)(=O)O` gave an IC50 of over 360000 nM (Coagulation factor XI (F11, Homo sapiens, UniProt P03951); enzyme activity; inhibitor; absorbance; pH 7.4).
`C=C1CC[C@@H]([C@H](C)CC(=O)/C=C(\C)C(=O)O)[C@@]12CCC1=C2CC[C@H]2C(C)(C)C(=O)CC[C@]12C` gave an IC50 of over 20000 nM (ATP-citrate synthase (ACLY, Homo sapiens, UniProt P53396); enzyme activity; inhibitor).
`CC(C)N(C(=S)SSC(=S)N(C(C)C)C(C)C)C(C)C` gave an IC50 of 7000 nM (PTPN22; enzyme activity; inhibitor; fluorescence; pH 6.5).
`COc1ccc2c(c1)C(CC(=O)Nc1cccnc1)=C(C)/C2=C/c1cc(OC)c(OC)c(OC)c1` has an IC50 of 300 nM (PDE10A; enzyme activity; inhibitor; FP).
`Cc1cccc(-c2ccnc3c(C(=O)O)cnn23)c1` has an IC50 of over 20000 nM (TLR8; reporter gene).
`COc1cc(-c2ccc3c(c2)Nc2ccc(CC(=O)NC(CO)c4ccccc4)cc2NC3=O)ccc1[N+](=O)[O-]` (stereo not drawn) has an IC50 of 26.9 nM (CHEK1; enzyme activity; inhibitor).
`CCn1ncc2c1-c1cnc(N)c(c1)O[C@H](C)c1cc(F)ccc1-c1nn(C)nc1C2` gave an IC50 of 5.8 nM (Leukocyte tyrosine kinase receptor (LTK, Homo sapiens, UniProt P29376); enzyme activity; inhibitor; radiometric).
`COc1cccc(CN(C(=O)CC(C)(C)C)[C@H]2C[C@@H](C(=O)N3CCNCC3)N(Cc3ccc4c(c3)OCO4)C2)c1` has an IC50 of 1500 nM (Protein smoothened (SMO, Homo sapiens, UniProt Q99835); reporter gene; inhibitor; luciferase).
For `Fc1ccc(C(c2ccc(F)cc2)c2nnnn2CCCCN2CCN(Cc3ccccc3)CC2)cc1`, the IC50 was 144 nM (SLC6A3; transporter uptake; inhibitor).
For `COc1ccc2c(Oc3ccc4c(C(=O)Nc5ccccc5N)cccc4c3)ccnc2c1`, the IC50 was over 500 nM (Ephrin type-B receptor 4 (EPHB4, Homo sapiens, UniProt P54760); enzyme activity; inhibitor).
